Compound activity deposited in PubChem BioAssay by several laboratories.
ASAP1 inh = inhibitors of human ASAP1 ArfGAP activity | ASAP1-stimulated ARF1 GTP hydrolysis, GDP FP detection | inhibition, % at 16.5 µM | hit rate 0.19% among 360,000 | AID 624377; in the data active = inhibition above about 25%;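 also: 0% = vehicle with enzyme and substrate and 100% = no enzyme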
H9c2 protect = protects H9c2 cardiomyocytes from peroxide injury; H2O2 injury protection, ATPLite, 2 h; protection from H2O2 cell death, % at 20 µM; hit rate 0.63% among 360,000; AID 588492;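 active = compounds giving at least 50% protection of heart cells from peroxide-induced death in the single-dose screen, raw or plate-pattern-corrected value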;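 also: 0% = DMSO wells with peroxide and 100% = DMSO wells without peroxide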
ARFGAP1 inhibitor = inhibits rat ARF GTPase activating protein 1; hit rate 0.26% among 360,000; Arfgap1-stimulated ARF1 GTP hydrolysis, GDP FP detection; inhibition, % at 16.5 µM;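 active = inhibition above a per-plate limit, mean inhibition of low control wells plus 3 SD, cut at about 25% in these data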;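 also: 0% = DMSO wells with enzyme and 100% = wells lacking Arfgap1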
Target sequence (Q62848 1-136 limits assumed): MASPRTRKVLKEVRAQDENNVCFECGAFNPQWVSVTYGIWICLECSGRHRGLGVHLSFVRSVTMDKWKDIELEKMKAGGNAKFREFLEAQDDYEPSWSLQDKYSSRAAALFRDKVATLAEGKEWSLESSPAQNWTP
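system = rat Arfgap1 catalytic domain, aa 1-136 | technique = FP, GDP Alexa 633 tracer displaced from anti-GDP antibody, 620/688 nm | compound = one concentration, 16.5 µM, DMSO 1.26% | medium = HEPES-based buffer, pH 7.5 | timing = compound-enzyme preincubation 20 min, reaction 120 min, detection 60 min, 25 °C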
Neddylation inh = cullin neddylation inhibition; TR-FRET cullin neddylation, biochemical; P61081+Q13564; hit rate 0.58% among 360,000; inhibition, % at 25 µM; in the data active = inhibition above about 36%
Neddyl conf = confirmation of human cullin neddylation inhibitors; shares compounds with Neddylation inh; TR-FRET cullin neddylation biochemical assay; calls only at 25 µM; hit rate 13% among 1,800; AID 652217; in the data active = inhibition above about 40%;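 also: neddylation substrate is the cullin 1 ring ligase complex with SKP2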
The depositor's hits bear a star; i = inactive; nt = no result shown; + = active, no number. This is a sample that favours compounds with a hit; in the whole collection about 1.6% have one here.

SMILES	ASAP1 inh	H9c2 protect	ARFGAP1 inhibitor	Neddylation inh	Neddyl conf
c1ccc(-c2nc3cc4ccccc4cc3[nH]2)nc1	10	-36	7	44*	nt
Cc1ccccc1-c1cc2nc(Oc3cccc(F)c3)n(C)c(=O)c2s1	6	-5	-5	-56	nt
COc1cc(OC)cc(C(=O)NCC(=O)OCC(=O)/C=C2/N(C)c3ccccc3C2(C)C)c1	-2	-16	-4	52*	i
c1ccc(-c2ccccc2C2Cc3nnccc3CN2)cc1 (stereo not drawn)	0	nt	-8	nt	nt
Cc1cc(-c2ccccc2)nc(N(C)N)c1S(C)(=O)=O	-3	3	10	39*	i
COC(=O)Nc1nnc(/C=C/c2ccc(OC)cc2)s1	6	-5	4	29	nt
O=C(NCCc1ccccc1Cl)c1ccc2nc3ccccc3c(=O)n2c1	9	58*	3	nt	nt
Nc1c(C(=O)Nc2ccc3c(c2)OCCO3)nnn1Cc1cccc(F)c1	2	-13	3	40*	i
COc1ccc(N(C(=O)c2ccncc2)S(=O)(=O)c2ccc3c4c(cccc24)C(=O)N3C)cc1	12	5	3	-7	nt
CCCCc1c(-c2ccccc2OC)ncn1Cc1ccc([N+](=O)[O-])cc1	3	nt	-13	nt	nt
CC(=O)Nc1ccc(S(=O)(=O)Nc2nc3ccccc3nc2Nc2ccc3ccccc3c2)cc1	2	-1	5	nt	nt
COc1cc2nc(Nc3ccc(C)c(Cl)c3)nc(N)c2cc1OC	14	-20	-10	48*	nt
O=C(Nc1nnc(-c2cccs2)o1)c1cccc(F)c1	0	14	0	-8	nt
CC1CCCCC1NC(=O)COC(=O)/C=C/c1ccc2c(c1)OCO2 (stereo not drawn)	2	-2	-5	39*	i
C=CCCN1[C@@H](Cc2ccccc2)COc2ccccc2S1(=O)=O	6	nt	-8	nt	nt
CCc1nn(CC(=O)NCCC(C)C)c(=O)c2cc3c(OC)cccc3n12	11	0	4	40*	i
CC(C)[C@H](NC(=O)c1ccc(Cl)cc1Cl)C(=O)N1CCC[C@H]1C(=O)NCc1ccccc1	6	nt	-8	nt	nt
CC(CCc1ccccc1)NC(=O)COC(=O)c1cccc(N(C)C)c1 (stereo not drawn)	9	1	0	46*	i
COc1cc(/C=N/NC(=O)c2ccncc2)ccc1OCC(=O)Nc1ccc(C)c(C)c1	-3	52*	8	30	nt
COc1ccc(/C=N/NC(=O)c2sccc2C)c2ccccc12	-3	-7	-4	39*	i
COC(=O)C1=C(C)N(Cc2ccc(C(F)(F)F)cc2)C(=NCc2cc(OC)c(OC)c(OC)c2)NC1c1cccc(Cl)c1 (stereo not drawn)	-2	nt	-17	nt	nt
CC(C)Cc1csc(NC(=O)c2ccccc2Cl)c1C(=O)O	-2	8	-6	7	nt
CCCCCCCCN	-3	nt	-6	nt	nt
COCCNc1ncnc2c1ncn2[C@H]1CN(Cc2ccc(-c3ccccc3)cc2)C[C@@H](CO)O1	2	-14	11	-1	nt
COCCN(Cc1ccc(C)cc1)C(=O)[C@H]1O[C@@H](n2cnc(C(N)=O)n2)[C@H](O)[C@@H]1O	-13	nt	1	nt	nt
SMILES	ASAP1 inh	H9c2 protect	ARFGAP1 inhibitor	Neddylation inh	Neddyl conf
CC(C)(C)c1ccc(NC(=O)C2CCCN(c3cnccn3)C2)cc1 (stereo not drawn)	-8	-1	9	41*	i
CSc1nc2nccc(-c3ccc(-c4ccccc4)cc3)n2n1	-8	8	3	nt	nt
Cc1ccccc1-c1cccc2c3c([nH]c12)[C@@H]1C[C@H]2[C@@H](C(=O)N1CC3)[C@H](C)ON2C	-2	nt	11	nt	nt
Cc1ccc(-c2c(C#N)c(N)nc3c2CCCCCC3)o1	3	13	10	19	nt
Nc1c2c(nc3ccn(-c4ccccc4)c(=O)c13)CCCCC2	2	7	2	16	nt
CN(/N=C/c1cccnc1)c1cnc2ccccc2n1	-7	4	-3	45*	i
CC1CCN(C(=O)c2ncn3c2C(=O)NC[C@H]3C)CC1	-4	nt	-2	nt	nt
